Assay results published in ChEMBL document CHEMBL3044924, “Design, synthesis, and insecticidal activities of phthalamides containing a hydrazone substructure” (2010).
In brackets after ≈: the same amount, converted by molar mass. Activity calls are given as the source filed them. The rule behind the calls is not given here.

Key:
Myzus persicae [1] = experiment: Insecticidal activity against adult Myzus persicae (green peach aphid) in compound treated cabbage leaves assessed as mortality at 25 degC and 85% RH for 24 hr; format: functional
Myzus persicae [2] = experiment: Insecticidal activity against adult Myzus persicae (green peach aphid) in compound treated cabbage leaves assessed as mortality at 200 mg/L at 25 degC and 85% RH for 24 hr; format: functional
Procedure, shortened: (§1)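 Aphids exposed to treated leaf at 200, 50 and 12.5 mg/L. Mortality corrected for untreated controls with Abbott's formula.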

Myzus persicae [3] = experiment: Insecticidal activity against adult Myzus persicae (green peach aphid) in compound treated cabbage leaves assessed as mortality at 600 mg/L at 25 degC and 85% RH for 24 hr; format: functional
Plutella xylostella = experiment: Larvicidal activity against second instar Plutella xylostella (diamondback moth) in compound treated cabbage leaves assessed as mortality at 600 mg/L measured after 3 days; format: functional; conditions: 72 h
Procedure, shortened: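 Lab-reared field-collected stock (Haidian, Beijing), second-instar larvae. Leaf-dip assay: 2.0 cm cabbage leaf disks dipped 5 s in test solution, air-dried, then placed in a 6.0 cm tube lined with filter paper. Larvae added within 10 s. Mortality (%) scored 3 days after treatment, two replicates.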

Myzus persicae [4] = experiment: Insecticidal activity against adult Myzus persicae (green peach aphid) in compound treated cabbage leaves assessed as mortality at 12.5 mg/L at 25 degC and 85% RH for 24 hr; format: functional; procedure, shortened: as §1
Myzus persicae [5] = experiment: Stomach toxicity in adult Myzus persicae (green peach aphid) in compound treated cabbage leaves assessed as mortality at 600 mg/L at 25 degC and 85% RH for 24 hr; format: functional, organism-based
Myzus persicae [6] = experiment: Insecticidal activity against adult Myzus persicae (green peach aphid) in compound treated cabbage leaves assessed as mortality at 50 mg/L at 25 degC and 85% RH for 24 hr; format: functional; procedure, shortened: as §1

| Structure (SMILES) | LC50 (Myzus persicae [1]) | mortality at 200 µg/mL (Myzus persicae [2]) | mortality at 600 µg/mL (Myzus persicae [3]) | mortality at 600 µg/mL (Plutella xylostella) | mortality at 12.5 µg/mL (Myzus persicae [4]) | Activity (Myzus persicae [5]) | mortality at 50 µg/mL (Myzus persicae [6]) |
| --- | --- | --- | --- | --- | --- | --- | --- |
| O=C(NN=Cc1cccs1)c1cc(Cl)ccc1C(=O)NC1CCCCC1 | 113 µg/mL (≈ 290 µM) | 37.8% | 98.8% | 33.3% | 19.6% | Active | 13.5% |
| Cc1ccsc1C=NNC(=O)c1cc(Cl)ccc1C(=O)NC1CCCCC1 | 58.9 µg/mL (≈ 146 µM) | 45.2% | 90.6% | 11.1% | 22.4% | Active | 41.7% |
| CCCCNC(=O)c1ccc(Cl)cc1C(=O)NN=Cc1ccccc1F | 122 µg/mL (≈ 324 µM) | 39.6% | 94.6% | 22.2% | 9.7% | Active | 34% |
| CCCCNC(=O)c1ccc(Cl)cc1C(=O)NN=Cc1ccc(C(F)(F)F)cc1 | 130 µg/mL (≈ 305 µM) | 49.3% | 96.6% | 33.3% | 12.5% | Active | 22.9% |
| Cc1ccc(C=NNC(=O)c2cc(Cl)ccc2C(=O)NC2CCCCC2)o1 | 271 µg/mL (≈ 700 µM) | 16% | 93% | 33.3% | 0% | Active | 7.3% |
| Cc1ccsc1C=NNC(=O)c1cc(Cl)ccc1C(=O)NC(C)C | 124 µg/mL (≈ 342 µM) | 56.1% | 90.6% | 44.4% | 16.3% | Active | 25.5% |
| CC(C)NC(=O)c1ccc(Cl)cc1C(=O)NN=Cc1ccc(F)cc1 | 68.1 µg/mL (≈ 188 µM) | 57.8% | 91.3% | 100% | 21.9% | Active | 52.8% |
| CCCCNC(=O)c1ccc(Cl)cc1C(=O)NN=Cc1ccc(F)cc1 | 310 µg/mL (≈ 825 µM) | 20% | 97.7% | 33.3% | 19% | Active | 18.6% |
| CCCCNC(=O)c1ccc(Cl)cc1C(=O)NN=Cc1ccco1 | 234 µg/mL (≈ 673 µM) | 20% | 100% | 44.4% | 0% | Active | 11.7% |
| O=C(NN=Cc1ccc(O)cc1)c1cc(Cl)ccc1C(=O)NC1CCCCC1 | 244 µg/mL (≈ 611 µM) | 24.6% | 92.6% | 55.6% | 25.7% | Active | 19.4% |
| Cc1ccc(C=NNC(=O)c2cc(Cl)ccc2C(=O)NC(C)C)s1 | 76.2 µg/mL (≈ 209 µM) | 52.3% | 100% | 55.6% | 29.3% | Active | 32.7% |
| O=C(NN=Cc1ccccc1F)c1cc(Cl)ccc1C(=O)NC1CCCCC1 | 276 µg/mL (≈ 687 µM) | 23.8% | 90.2% | 33.3% | 5.9% | Active | 8.3% |
| CC(C)NC(=O)c1ccc(Cl)cc1C(=O)NN=Cc1ccco1 | 161 µg/mL (≈ 484 µM) | 29.3% | 100% | 44.4% | 18.6% | Active | 25.4% |
| CC(C)NC(=O)c1ccc(Cl)cc1C(=O)NN=Cc1ccc(O)cc1 | 129 µg/mL (≈ 357 µM) | 55.6% | 100% | 55.6% | 5.4% | Active | 16.9% |
| CC(C)NC(=O)c1ccc(Cl)cc1C(=O)NN=Cc1ccccc1Cl | 171 µg/mL (≈ 451 µM) | 28.2% | 92.9% | 33.3% | 16.3% | Active | 12.5% |
| CCCCNC(=O)c1ccc(Cl)cc1C(=O)NN=Cc1cccs1 | 124 µg/mL (≈ 341 µM) | 35.7% | 98.6% | 44.4% | 9.4% | Active | 23.3% |
| Cc1ccc(C=NNC(=O)c2cc(Cl)ccc2C(=O)NC(C)C)o1 | 122 µg/mL (≈ 350 µM) | 50% | 96.4% | 44.4% | 13.8% | Active | 16.9% |
| O=C(NN=Cc1ccco1)c1cc(Cl)ccc1C(=O)NC1CCCCC1 | 221 µg/mL (≈ 592 µM) | 15.7% | 100% | 33.3% | 8.2% | Active | 20% |
| O=C(NN=Cc1ccccc1Cl)c1cc(Cl)ccc1C(=O)NC1CCCCC1 | 148 µg/mL (≈ 355 µM) | 41.3% | 100% | 66.7% | 26.2% | Active | 28% |
| Cc1cc(C(F)(C(F)(F)F)C(F)(F)F)ccc1NC(=O)c1cccc(I)c1C(=O)NC(C)(C)CS(C)(=O)=O [FLUBENDIAMIDE] | 184 µg/mL (≈ 270 µM) |  |  |  |  |  |  |
| Cc1nn(-c2ccccc2)c(Cl)c1C=NNC(=O)c1cc(Cl)ccc1C(=O)NC1CCCCC1 | 266 µg/mL (≈ 534 µM) | 9.5% | 91.9% | 66.7% | 16.7% | Active | 9.1% |
| CC(C)NC(=O)c1ccc(Cl)cc1C(=O)NN=Cc1cccs1 | 70.5 µg/mL (≈ 202 µM) | 45.5% | 98.7% | 0% | 24% | Active | 30.3% |
